Assay results taken from ChEMBL document CHEMBL5230171, “Expanding the structure-activity relationships of alkynyl diphenylurea scaffold as promising antibacterial agents” (RSC Med Chem, 2023).
Values after ≈ are worked out from the molar mass of the structure shown. Active and inactive are the calls of the source.

Legend:
[1] = system: Staphylococcus aureus; assay: Antibacterial activity against vancomycin resistant Staphylococcus aureus 9 assessed as inhibition of bacterial growth incubated for 18 to 20 hrs by CLSI protocol based broth microdilution method; type: functional; conditions: time 18-20 hrs
Summary of the method: (§1)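 Broth microdilution against staphylococcal clinical isolates. Each strain was prepared as a 0.5 McFarland suspension and diluted in cation-adjusted Mueller Hinton broth to ~5 × 10^5 CFU mL−1. Serial dilutions of test agents in DMSO stock were incubated with the bacteria, and the MIC was recorded.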

[2] = system: Staphylococcus epidermidis; assay: Antibacterial activity against Staphylococcus epidermidis 101 assessed as inhibition of bacterial growth incubated for 18 to 20 hrs by CLSI protocol based broth microdilution method; type: functional; conditions: time 18-20 hrs
Summary of the method: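 Staphylococcal and E. coli strains were diluted from a 0.5 McFarland suspension in cation-adjusted Mueller Hinton broth to ~5 × 10^5 CFU mL−1. They were incubated with serial dilutions of test agent in broth microdilution, and the MIC was recorded.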

[3] = system: Staphylococcus aureus; assay: Antibacterial activity against methicillin resistant Staphylococcus aureus NRS384 USA300 assessed as inhibition of bacterial growth incubated for 18 to 20 hrs by CLSI protocol based broth microdilution method; type: functional; conditions: time 18-20 hrs, read-out: MIC; summary of the method: as §1
[4] = system: Streptococcus pneumoniae; assay: Antibacterial activity against Streptococcus pneumoniae 51916 assessed as inhibition of bacterial growth incubated for 18 to 20 hrs by CLSI protocol based broth microdilution method; type: functional; conditions: time 18-20 hrs
Summary of the method: (§2)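 Streptococci were diluted from a 0.5 McFarland suspension in cation-adjusted Mueller Hinton broth with 5% lysed horse blood. They were incubated with serial dilutions of test agent in broth microdilution, and the MIC was recorded.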

[5] = Hemolytic activity in rabbit erythrocytes at 32 to 64 ug/ml incubated for 30 mins by absorbance based assay; type: toxicity, cell-based, Oryctolagus cuniculus; conditions: erythrocyte, 0.5 h, dose 32-64 µg/ml
Summary of the method: (§3)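 Rabbit erythrocytes were washed three times in PBS pH 7.4 and adjusted to A540 0.8. They were mixed 1:1 with compound (final 16, 32, 64 μg mL−1) for 30 min at 37 °C. After centrifugation at 13 000 × g for 5 min, supernatant A540 was read as % of 1% Triton X-100 complete hemolysis. PBS served as negative control. Each concentration was run twice.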

[6] = system: Staphylococcus aureus; assay: Antibacterial activity against methicillin resistant Staphylococcus aureus NRS384 USA300 infected in Balb/c mouse model of skin infection assessed as reduction in bacterial burden in spleen administered topically twice daily for three consecutive days from day 4 to 6 and measured 24 hrs post last dose; type: functional; conditions: route top; time 4 day
Summary of the method: (§4)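 Mice were anesthetized with 2,2,2-tribromoethanol and injected subcutaneously with 100 μL containing 2 × 10^9 CFU MRSA USA300 in 0.5% HPMC in saline. Topical treatment used a petroleum jelly vehicle, with a fusidic acid positive control. Lesions were photographed 24 h after the last dose. A ~1.5 cm2 skin patch (homogenized in 1 mL saline) and the spleen (in 0.5 mL) were serially diluted and plated on MSA at 37 °C overnight for CFU.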

[7] = system: Enterococcus faecium; assay: Antibacterial activity against Enterococcus faecium 700221 assessed as inhibition of bacterial growth incubated for 18 to 20 hrs by CLSI protocol based broth microdilution method; type: functional; conditions: time 18-20 hrs
Summary of the method: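 Enterococci and L. monocytogenes were diluted from a 0.5 McFarland suspension in TSB. They were incubated with serial dilutions of test agent in broth microdilution, and the MIC was recorded.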

[8] = system: Staphylococcus aureus; assay: Antibacterial activity against methicillin resistant Staphylococcus aureus NRS384 USA300 infected in Balb/c mouse model of skin infection assessed as healing administered topically twice daily for three consecutive days from day 4 to 6 and measured 24 hrs post last dose; type: functional, organism-based; conditions: route top, time 4.0 day; summary of the method: as §4
[9] = Hemolytic activity in rabbit erythrocytes at 16 ug/ml incubated for 30 mins by absorbance based assay; type: toxicity, cell-based, Oryctolagus cuniculus, Erythrocyte; conditions: at 16 µg/mL, read-out: Activity; summary of the method: as §3
[10] = system: Staphylococcus aureus; assay: Post antibiotic effect against methicillin resistant Staphylococcus aureus NRS384 USA300 assessed as time required for 1 log10 increase in CFU at 5 times of MIC incubated for 2 hrs followed by replacement with drug free medium and measured after 18-24 hrs; type: functional
Summary of the method: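 MRSA USA300 at ~10^6 CFU mL−1 was exposed for 2 h to 5× MIC of test agent, with vancomycin or DMSO as controls. Drug was removed by 1:1000 dilution in fresh TSB. Cultures were incubated at 37 °C with 180 rpm shaking and sampled hourly for 8 h, with viable counts on MSA read after 18–24 h. PAE = T − C, where T and C are the times for a 1 log10 rise in the test and control cultures.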

[11] = system: Streptococcus mutans; assay: Antibacterial activity against Streptococcus mutans 25175 assessed as inhibition of bacterial growth incubated for 18 to 20 hrs by CLSI protocol based broth microdilution method; type: functional; conditions: time 18-20 hrs; summary of the method: as §2
[12] = system: Staphylococcus aureus; assay: Induction of drug resistance in methicillin resistant Staphylococcus aureus NRS384 USA300 assessed as change in MIC measured after 4 passages by broth microdilution method; type: functional, organism-based
Summary of the method: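 Multi-step resistance in MRSA USA300 over 14 consecutive passages, with rifampicin as the control antibiotic. The MIC was determined by broth microdilution at each passage. Resistance was defined as a greater than four-fold rise over the initial MIC.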

[13] = system: Staphylococcus aureus; assay: Antibacterial activity against vancomycin resistant Staphylococcus aureus 10 assessed as inhibition of bacterial growth incubated for 18 to 20 hrs by CLSI protocol based broth microdilution method; type: functional; conditions: time 18-20 hrs; summary of the method: as §1
[14] = system: Streptococcus pyogenes; assay: Antibacterial activity against Streptococcus pyogenes MGAS 1882 assessed as inhibition of bacterial growth incubated for 18 to 20 hrs by CLSI protocol based broth microdilution method; type: functional; conditions: time 18-20 hrs; summary of the method: as §2

In the case of C/C(=N\NC(=N)N)c1ccc(NC(=O)Nc2ccc(C#Cc3ccccc3)cc2)cc1, the MIC [1] is reported as 0.5 µg/mL (≈ 1.22 µM), the MIC [2] is reported as 0.5 µg/mL (≈ 1.22 µM) and the MIC [3] is reported as 0.5 µg/mL (≈ 1.22 µM). For the same compound, the MIC [4] was 0.5 µg/mL (≈ 1.22 µM), the Activity [5] was “Toxic” and the Activity [6] was >1 log10CFU/ml. The MIC [7] was 0.5 µg/mL (≈ 1.22 µM), the Activity [8] was “Active” and the hemolysis at 0.5 h, 16 ug/ml [9] was 2%. The Time [10] was 5 h, the MIC [11] was 0.5 µg/mL (≈ 1.22 µM) and the Activity [12] was “inactive”. The MIC [13] was 0.5 µg/mL (≈ 1.22 µM) and the MIC [14] was 0.5 µg/mL (≈ 1.22 µM).
